# Measured values of several laboratories.
# Protocols differ between the studies behind these lines.
# CHRM5: Muscarinic acetylcholine receptor M5 (CHRM5, Homo sapiens, UniProt P08912)
# MAP2K5: Dual specificity mitogen-activated protein kinase kinase 5 (MAP2K5, Homo sapiens, UniProt Q13163)
# NPSR1: Neuropeptide S receptor (NPSR1, Homo sapiens, UniProt Q6W5P4)
# MC4R: Melanocortin receptor 4 (MC4R, Homo sapiens, UniProt P32245)
# SLC6A2: Sodium-dependent noradrenaline transporter (SLC6A2, Homo sapiens, UniProt P23975)
# NQO2: Ribosyldihydronicotinamide dehydrogenase [quinone] (NQO2, Homo sapiens, UniProt P16083)
Structure (SMILES),target,test,conditions,measurement,result
CC[C@@H]1SC2(CCN(C)CC2)NC1=O,CHRM5,"calcium signal, agonist",,EC50,1.08 µM
Cc1cnc(-c2ccc(-c3ccc(NC(=O)Nc4c(F)cc(F)cc4F)cc3F)c3c2C(=O)NC3)[nH]1,MAP2K5,"binding, competition with immobilised ligand",,Kd,0.0008 µM
COc1cccc(C2c3c(ncn(-c4ccccc4Cl)c3=N)Oc3ccc4ccccc4c32)c1 (centres unmarked),NPSR1,"calcium signal, antagonist",,IC50,5.51 µM
CSSc1ccccc1C(=O)O,"srtA (Staphylococcus aureus, UniProt Q2FV99)","enzyme activity, inhibitor, fluorescence",pH 7.5,Ki,367 µM
CCCC[C@H](NC(=O)[C@H](CO)NC(=O)[C@H](Cc1ccc(O)cc1)NC(=O)[C@H](CO)NC(C)=O)C(=O)N[C@@H](CCC(=O)O)C(=O)N[C@@H](Cc1c[nH]cn1)C(=O)N[C@@H](C)C(=O)N[C@@H](CCCNC(=N)N)C(=O)N[C@@H](Cc1c[nH]c2ccccc12)C(=O)NCC(=O)N[C@@H](CCCCN)C(=O)N1CCC[C@H]1C(=O)N[C@H](C(=O)NCC(=O)N[C@@H](CCCCN)C(=O)N[C@@H](CCCCN)C(=O)N[C@@H](CCCNC(=N)N)C(N)=O)C(C)C,MC4R,"cAMP, agonist",,EC50,0.257 µM
COc1cccc(C2c3c(ncn(-c4cccc(Cl)c4)c3=N)Oc3ccc4ccccc4c32)c1 (centres unmarked),NPSR1,"cAMP, antagonist, TR-FRET",,IC50,15.4 µM
Nc1ncnc2c1ncn2[C@@H]1O[C@H](COP(=O)(O)OP(=O)(O)OP(=O)(O)O)[C@@H](O)[C@H]1O,"dnaA (Escherichia coli, UniProt P03004)",binding,,Kd,0.04 µM
COc1cccc(C2c3c(ncn(-c4ccc(NC(C)=O)cc4)c3=N)Oc3ccc4ccccc4c32)c1 (centres unmarked),NPSR1,"cAMP, antagonist, TR-FRET",,IC50,19.4 µM
CC[C@H](C)[C@H](NC(=O)CN)C(=O)N[C@H](C(=O)N[C@@H](CC(N)=O)C(=O)N[C@H](C(=O)N[C@@H](CC(C)C)C(=O)N[C@@H](CCC(N)=O)C(=O)N[C@@H](CCCCN)C(=O)N[C@@H](Cc1ccc(O)cc1)C(=O)N[C@@H](Cc1ccc(O)cc1)C(=O)N[C@@H](CO)C(=O)N[C@@H](CCCNC(=N)N)C(=O)N[C@H](C(=O)N[C@@H](CCCNC(=N)N)C(=O)NCC(=O)NCC(=O)N[C@@H](CCCNC(=N)N)C(=O)N[C@H]1CSSC[C@@H](C(=O)N[C@@H](CO)C(=O)N[C@H](C(=O)N[C@@H](CCCNC(=N)N)C(=O)NCC(=O)N[C@@H](CCCNC(=N)N)C(=O)N[C@@H](CCCCN)C(=O)N[C@@H](CO)C(=O)N[C@@H](CO)C(=O)N[C@@H](CCCNC(=N)N)C(=O)N[C@@H](CCCNC(=N)N)C(=O)N[C@@H](CCCCN)C(=O)N[C@@H](CCCCN)C(N)=O)[C@@H](C)O)NC(=O)[C@H](CCCCN)NC(=O)CNC(=O)[C@H]([C@@H](C)CC)NC(=O)[C@H](CCC(N)=O)NC(=O)[C@H](CCC(=O)O)NC(=O)[C@H](CCC(=O)O)NC(=O)[C@H](CCCCN)NC(=O)[C@@H]2CCCN2C(=O)[C@H](CC(C)C)NC(=O)[C@H](CO)NC(=O)[C@H](CO)NC(=O)[C@H](CC(C)C)NC(=O)[C@H](C(C)C)NC(=O)[C@H](C)NC1=O)C(C)C)[C@@H](C)O)[C@@H](C)CC,MC4R,ligand displacement in cells,,Ki,0.567 µM
CCOC(=O)[C@@]12C[C@@H]1[C@@H](n1ccc3c(NCCc4ccccc4)nc(C#Cc4ccccc4)nc31)[C@H](O)[C@@H]2O,SLC6A2,"ligand displacement, radioligand",,Ki,2.82 µM
COc1ccc(C2c3c(ncn(CCc4ccccc4)c3=N)Oc3ccc4ccccc4c32)cc1OC (centres unmarked),NPSR1,"calcium signal, antagonist",,IC50,> 30 µM
Clc1ccc2c(c1)N(CCCN1CCN(CCCc3ccccc3)CC1)c1ccccc1S2,"Trypanothione reductase (TPR, Trypanosoma cruzi, UniProt P28593)","enzyme activity, inhibitor, absorbance",,Ki,0.331 µM
CC(C)[C@@H](CC[C@@H](C)[C@H]1CC[C@H]2[C@@H]3[C@H](O)C[C@H]4C[C@@H](NCCCNCCCCNCCCN)CC[C@]4(C)[C@H]3CC[C@]12C)OS(=O)(=O)O,"Tyrosine-protein phosphatase non-receptor type 12 (PTPN12, Homo sapiens, UniProt Q05209)","enzyme activity, inhibitor",,Ki,40 µM
CCN(CC)Cc1cc(Nc2ccnc3cc(Cl)ccc23)ccc1O,NQO2,"enzyme activity, inhibitor",,Ki,160 µM
N=c1c2c(ncn1-c1ccccc1)Oc1ccc3ccccc3c1C2c1ccccc1 (centres unmarked),NPSR1,"calcium signal, antagonist",,IC50,0.69 µM
NC(=O)N1c2ccccc2C=Cc2ccccc21,NQO2,"enzyme activity, inhibitor",,Ki,> 500 µM
COc1cccc(C2c3c(ncn(-c4ccc(C#N)cc4)c3=N)Oc3ccc4ccccc4c32)c1 (centres unmarked),NPSR1,"cAMP, antagonist, TR-FRET",,IC50,5.52 µM
CCCOC(=O)[C@@]12C[C@@H]1[C@@H](n1cnc3c(NC)nc(C#Cc4ccc(Cl)s4)nc31)[C@H](O)[C@@H]2O,SLC6A2,"ligand displacement, radioligand",cell membranes,Ki,> 10 µM
CC(C)C1=Cc2ccc3c(c2C(=O)C1=O)CCCC3(C)C,"Cholinesterase (BCHE, Homo sapiens, UniProt P06276)","enzyme activity, inhibitor",,Ki,> 100 µM
O=C(O)Cc1ccccc1Nc1c(Cl)cccc1Cl,NQO2,"enzyme activity, inhibitor",,Ki,> 1000 µM
Cc1cc(Nc2cc3ncccc3c(N[C@@H]3C[C@H]4CC[C@@H](C3)N4CCC#N)n2)n[nH]1,MAP2K5,"binding, competition with immobilised ligand",,Kd,0.065 µM
CCCCN1CCC(COC(=O)c2ccc(N)c(OCF)c2)CC1,CHRM5,"cell-free assay, radioligand",,Ki,> 10 µM
Nc1ncnc2c1ncn2[C@@H]1O[C@H](COP(=O)(O)OP(=O)(O)OP(=O)(O)OP(=O)(O)OP(=O)(O)OC[C@H]2O[C@@H](n3cnc4c(N)ncnc43)[C@H](O)[C@@H]2O)[C@@H](O)[C@H]1O,"adk (Escherichia coli, UniProt P69441)","binding, ITC",,Kd,0.354 µM
CCOC(=O)c1ccc(-n2cnc3c(c2=N)C(c2cccc(OC)c2)c2c(ccc4ccccc24)O3)cc1 (centres unmarked),NPSR1,"cAMP, antagonist, TR-FRET",,IC50,15.4 µM
Cc1cccc(Nc2ccccc2C(=O)O)c1C,NQO2,"enzyme activity, inhibitor, absorbance",,Ki,> 500 µM
O[C@@H]1[C@H](O)[C@@H]2C[C@@H]2[C@H]1n1cnc2c(NCC(c3ccccc3)c3ccccc3)nc(C#Cc3ccccc3)nc21,SLC6A2,"ligand displacement, radioligand",,Ki,5.78 µM
